As usually defined, the Ki is a measure of affinity in units of concentration, obtained from inhibition or displacement. In general, EC50 refers to the concentration that produces a half-maximal response. Lower therefore signals an effect from little substance.

Assay [1] deals with T1, Neuronal acetylcholine receptor subunit alpha-7 (Rattus norvegicus, UniProt Q05941). Briefly: Binding affinity in rat hippocampi against Nicotinic acetylcholine receptor alpha7. The class given is tissue-based, Hippocampus. An outline of the steps: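 Incubated with 5 nM [¹²⁵I]α-bungarotoxin and 1 mg/mL BSA for 2 h at 21 °C. Collected on GF/C filters pretreated with 1% BSA/0.01% PEI. IC50 from six concentrations in triplicate.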

The target in assay [2] is Neuronal acetylcholine receptor; alpha4/beta2 (Rattus norvegicus, UniProt P09483+P12390). In words: Binding affinity in rat forebrain against Nicotinic acetylcholine receptor alpha4-beta2. In a few lines: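 Captured on GF/B filters treated with 0.01% PEI and counted by scintillation. Nonspecific binding taken with 100 µM carbachol. IC50 fitted from five concentrations run in triplicate.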

In assay [3] the target is T1, Neuronal acetylcholine receptor subunit alpha-7. In words: Potency was determined by measuring current activation in Xenopus oocytes expressing rat alpha-7 nAChRs. The format is cell-based, Oocyte. An outline of the steps: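 Xenopus oocytes injected with cRNA for rat α7 nAChR and recorded 3-10 days after injection. Read-out is evoked current activation. Intrinsic activity scaled in each oocyte to the current elicited by 3 mM acetylcholine, set as 100%.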

T1 sequence (Q05941 whole entry): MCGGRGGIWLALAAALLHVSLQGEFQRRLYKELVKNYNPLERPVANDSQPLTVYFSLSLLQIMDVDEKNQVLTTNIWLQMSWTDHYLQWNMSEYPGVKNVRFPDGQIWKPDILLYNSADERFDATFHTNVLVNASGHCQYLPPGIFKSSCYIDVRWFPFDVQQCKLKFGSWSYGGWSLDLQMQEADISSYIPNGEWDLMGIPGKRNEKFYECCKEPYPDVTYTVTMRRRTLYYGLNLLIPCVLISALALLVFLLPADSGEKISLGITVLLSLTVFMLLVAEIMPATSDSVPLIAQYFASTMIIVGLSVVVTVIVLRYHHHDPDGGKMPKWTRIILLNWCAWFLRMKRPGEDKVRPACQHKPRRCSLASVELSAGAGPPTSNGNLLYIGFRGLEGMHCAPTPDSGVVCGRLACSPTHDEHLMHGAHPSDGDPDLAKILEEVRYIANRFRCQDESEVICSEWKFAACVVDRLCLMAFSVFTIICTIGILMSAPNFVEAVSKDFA
Neuronal acetylcholine receptor; alpha4/beta2, sequence (P09483 whole entry): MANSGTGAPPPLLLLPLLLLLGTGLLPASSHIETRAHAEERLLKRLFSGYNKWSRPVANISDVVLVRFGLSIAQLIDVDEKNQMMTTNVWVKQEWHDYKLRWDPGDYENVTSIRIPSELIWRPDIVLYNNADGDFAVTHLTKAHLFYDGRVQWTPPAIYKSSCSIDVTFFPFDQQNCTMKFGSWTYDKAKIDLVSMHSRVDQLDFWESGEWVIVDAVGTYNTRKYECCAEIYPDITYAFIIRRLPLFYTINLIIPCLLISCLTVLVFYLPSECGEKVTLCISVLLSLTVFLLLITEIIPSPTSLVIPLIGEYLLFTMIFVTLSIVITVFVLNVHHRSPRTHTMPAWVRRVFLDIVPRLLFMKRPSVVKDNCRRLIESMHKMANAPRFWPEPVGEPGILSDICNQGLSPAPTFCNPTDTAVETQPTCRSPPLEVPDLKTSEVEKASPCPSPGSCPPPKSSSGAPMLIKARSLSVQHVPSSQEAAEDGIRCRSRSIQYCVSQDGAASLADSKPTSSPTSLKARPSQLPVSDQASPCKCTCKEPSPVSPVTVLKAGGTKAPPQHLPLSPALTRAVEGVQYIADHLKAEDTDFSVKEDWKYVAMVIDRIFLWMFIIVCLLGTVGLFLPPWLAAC
Neuronal acetylcholine receptor; alpha4/beta2, sequence (P12390 whole entry): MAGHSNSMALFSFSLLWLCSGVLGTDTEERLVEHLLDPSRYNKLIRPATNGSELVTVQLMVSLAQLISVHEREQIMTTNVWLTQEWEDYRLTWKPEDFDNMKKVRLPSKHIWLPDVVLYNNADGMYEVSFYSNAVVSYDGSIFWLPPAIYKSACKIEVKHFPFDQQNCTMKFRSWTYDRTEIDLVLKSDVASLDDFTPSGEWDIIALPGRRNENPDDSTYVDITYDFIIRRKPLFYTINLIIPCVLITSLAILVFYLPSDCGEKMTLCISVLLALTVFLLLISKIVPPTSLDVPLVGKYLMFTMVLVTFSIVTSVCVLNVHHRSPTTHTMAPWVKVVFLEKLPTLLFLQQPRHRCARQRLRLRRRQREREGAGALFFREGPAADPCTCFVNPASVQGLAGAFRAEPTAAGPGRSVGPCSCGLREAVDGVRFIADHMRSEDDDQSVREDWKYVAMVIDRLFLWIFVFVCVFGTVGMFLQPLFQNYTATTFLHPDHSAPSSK

The compound `O=C1NCC2(CN3CCC2CC3)N1` (configuration not stated) showed an inhibition constant Ki in assay [1] of over 13 µM. Still for that read-out and setting: in the case of `O=C1NC2(CO1)CN1CCC2CC1` (configuration not stated) it was over 4.3 µM. Regarding `CCN1CC2(CN3CCC2CC3)OC1=O` (configuration not stated), the values for the Ki in assay [2] and in assay [1] were 0.17 µM and 0.69 µM, respectively. For the compound `CN1C(=O)NCC12CN1CCC2CC1` (configuration not stated), in assay [1], the Ki is over 13 µM. Regarding `O=C1CC2(CN1)CN1CCC2CC1` (configuration not stated), the affinity in assay [1], expressed as Ki, was 4 µM. That is a single-digit micromolar value. In assay [3], `O=C1NCC2(CN3CCC2CC3)O1` (single isomer, unassigned; (-)) gave a 50% effective concentration (EC50) of 21000 µM. That is a millimolar value.
